Active and inactive are the calls of the source. The calls are words filed in the database; no cut-off is given here.
test system: Staphylococcus aureus; assay: Antimicrobial activity against community acquired methicillin-resistant Staphylococcus aureus isolate 23542 assessed as inhibition of bacterial biofilm after 18 hrs by broth microdilution method; type: functional
Outline: (§1)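 Biofilm MBIC on tissue culture-treated polystyrene 96-well plates. Twofold dilutions, 0.2 to 100 μM final, with 2% DMSO final. Inoculum was an overnight culture diluted 1:100 (~5 × 10^6 cells/well) in 0.5× TSB plus 1% glucose, grown 18 h at 37°C. Wells washed, heat-fixed 60°C 60 min, stained with 0.06% crystal violet, OD600 read. MBIC is the lowest concentration giving ≥80% inhibition versus untreated; geometric mean of ≥3 experiments.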

SMILES	MBIC
CCOc1cc(/C=C2\SC(=S)N(c3cccnc3)C2=O)ccc1O	25 µM
CCOc1cc(/C=C2\SC(=S)N(c3cccc(F)c3)C2=O)ccc1O	19.8 µM

test system: Staphylococcus aureus; assay: Antimicrobial activity against Staphylococcus aureus ATCC 35556 assessed as inhibition of bacterial biofilm formation after 18 hrs by broth microdilution method in presence of 20 ug/ml fibrinogen; type: functional
Outline: (§2)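 Polystyrene 96-well wells precoated with 100 μl fibronectin or fibrinogen (0–20 μg protein/ml) for 24 h at 4°C. Wells then washed with sterile water. The standard MBIC biofilm assay followed: 0.5× TSB with 1% glucose, 2% DMSO, 18 h at 37°C, crystal violet read at OD600.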

SMILES	MBIC
CCOc1cc(/C=C2\SC(=S)N(c3cccnc3)C2=O)ccc1O	12.5 µM
CCOc1cc(/C=C2\SC(=S)N(c3cccc(F)c3)C2=O)ccc1O	6.25 µM

test system: Staphylococcus epidermidis; assay: Antimicrobial activity against coagulase-negative Staphylococcus epidermidis isolate WTBF-45 assessed as inhibition of bacterial biofilm after 18 hrs by broth microdilution method; type: functional; outline: as §1

SMILES	MBIC
CCOc1cc(/C=C2\SC(=S)N(c3cccnc3)C2=O)ccc1O	17.7 µM
CCOc1cc(/C=C2\SC(=S)N(c3cccc(F)c3)C2=O)ccc1O	50 µM

test system: not listed separately; assay: Cytotoxicity against human HeLa cells after 3 days by MTT assay; type: cell-based
Outline: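 HeLa cells were seeded at 4 × 10^3 per well with or without serial dilutions of compound in DMSO. Plates were incubated 3 days at 37°C in minimal essential medium with 10% calf serum, and viability was read by MTT. CC50 was the concentration that reduced MTT-to-formazan conversion by 50%.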

SMILES	CC50 at 72 h
CCOc1cc(/C=C2\SC(=S)N(c3cccnc3)C2=O)ccc1O	≥ 100 µM
CCOc1cc(/C=C2\SC(=S)N(c3cccc(F)c3)C2=O)ccc1O	≥ 100 µM

test system: Staphylococcus epidermidis; assay: Antimicrobial activity against coagulase-negative Staphylococcus epidermidis isolate WTBF-48 assessed as inhibition of bacterial biofilm after 18 hrs by broth microdilution method; type: functional
Outline: (§3)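 Static biofilm in tissue culture-treated polystyrene 96-well plates in 0.5× TSB with 1% glucose. Overnight culture diluted 1:100 gives about 5 × 10^6 cells/well. Compound 2-fold series, final 0.2–100 μM, 2% DMSO. Incubated 18 h at 37°C. Washed, heat-fixed 60°C for 60 min, stained with 0.06% crystal violet, read at OD600. MBIC is the lowest concentration giving ≥80% inhibition versus untreated. Geometric mean of ≥3 independent experiments.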

SMILES	MBIC
CCOc1cc(/C=C2\SC(=S)N(c3cccnc3)C2=O)ccc1O	17.7 µM
CCOc1cc(/C=C2\SC(=S)N(c3cccc(F)c3)C2=O)ccc1O	50 µM

test system: Enterococcus faecium; assay: Antimicrobial activity against vancomycin-resistant Enterococcus faecium isolate 1401 assessed as inhibition of bacterial biofilm after 18 hrs by broth microdilution method; type: functional; outline: as §1

SMILES	MBIC
CCOc1cc(/C=C2\SC(=S)N(c3cccnc3)C2=O)ccc1O	19.8 µM
CCOc1cc(/C=C2\SC(=S)N(c3cccc(F)c3)C2=O)ccc1O	>=100 uM

test system: Enterococcus gallinarum; assay: Antimicrobial activity against vancomycin-resistant Enterococcus gallinarum isolate 2392 assessed as inhibition of bacterial biofilm after 18 hrs by broth microdilution method; type: functional; outline: as §1

SMILES	MBIC
CCOc1cc(/C=C2\SC(=S)N(c3cccc(F)c3)C2=O)ccc1O	50 µM

test system: Staphylococcus aureus; assay: Antimicrobial activity against Staphylococcus aureus ATCC 35556 assessed as inhibition of bacterial biofilm formation after 18 hrs by broth microdilution method in presence of 1 ug/ml fibrinogen; type: functional; outline: as §2

SMILES	MBIC
CCOc1cc(/C=C2\SC(=S)N(c3cccnc3)C2=O)ccc1O	12.5 µM
CCOc1cc(/C=C2\SC(=S)N(c3cccc(F)c3)C2=O)ccc1O	6.25 µM

test system: Staphylococcus aureus; assay: Antimicrobial activity against community acquired methicillin-resistant Staphylococcus aureus isolate 22733 assessed as inhibition of bacterial biofilm after 18 hrs by broth microdilution method; type: functional; outline: as §1

SMILES	MBIC
CCOc1cc(/C=C2\SC(=S)N(c3cccc(F)c3)C2=O)ccc1O	70.7 µM

test system: Staphylococcus aureus; assay: Antimicrobial activity against community acquired methicillin-resistant Staphylococcus aureus isolate 33548 assessed as inhibition of bacterial biofilm after 18 hrs by broth microdilution method; type: functional; outline: as §1

SMILES	MBIC
CCOc1cc(/C=C2\SC(=S)N(c3cccc(F)c3)C2=O)ccc1O	35.4 µM

test system: Staphylococcus aureus; assay: Antimicrobial activity against Staphylococcus aureus ATCC 35556 assessed as inhibition of bacterial biofilm formation after 18 hrs by broth microdilution method in presence of 10 ug/ml fibronectin; type: functional; outline: as §2

SMILES	MBIC
CCOc1cc(/C=C2\SC(=S)N(c3cccnc3)C2=O)ccc1O	12.5 µM
CCOc1cc(/C=C2\SC(=S)N(c3cccc(F)c3)C2=O)ccc1O	6.25 µM

test system: Staphylococcus aureus; assay: Antimicrobial activity against Staphylococcus aureus ATCC 35556 assessed as inhibition of primary adhesion of bacterial biofilm to polystyrene surface under static condition pretreated with compound MBIC for 30 mins measured after 30 mins by fluorescence emission using BaclLight Live Dead stain; type: functional
Outline: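 PBS suspension of mid-log S. aureus ATCC 35556 exposed to compound in tubes for 30 min at 37°C. Cells centrifuged to remove free compound and resuspended in PBS at the original density. They were then placed on tissue culture-treated polystyrene for 30 min at 37°C. Wells washed, BacLight Live/Dead fluorescence read (ex 485, em 530 nm). Fraction adherent calculated versus untreated.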

SMILES	inhibition (INH)
CCOc1cc(/C=C2\SC(=S)N(c3cccnc3)C2=O)ccc1O	>=80%

test system: Enterococcus faecium; assay: Antimicrobial activity against vancomycin-resistant Enterococcus faecium isolate EF1509 assessed as inhibition of bacterial biofilm after 18 hrs by broth microdilution method; type: functional; outline: as §1

SMILES	MBIC
CCOc1cc(/C=C2\SC(=S)N(c3cccnc3)C2=O)ccc1O	21 µM
CCOc1cc(/C=C2\SC(=S)N(c3cccc(F)c3)C2=O)ccc1O	>=100 uM

test system: Staphylococcus epidermidis; assay: Antimicrobial activity against Staphylococcus epidermidis ATCC 35984 assessed as inhibition of bacterial biofilm after 18 hrs by broth microdilution method; type: functional; outline: as §3

SMILES	MBIC
CCOc1cc(/C=C2\SC(=S)N(c3cccnc3)C2=O)ccc1O	12.5 µM
CCOc1cc(/C=C2\SC(=S)N(c3cccc(F)c3)C2=O)ccc1O	25 µM

test system: Staphylococcus aureus; assay: Antimicrobial activity against community acquired community-acquired Staphylococcus aureus MW2 assessed as inhibition of bacterial biofilm after 18 hrs by broth microdilution method; type: functional; outline: as §1

SMILES	MBIC
CCOc1cc(/C=C2\SC(=S)N(c3cccnc3)C2=O)ccc1O	21 µM
CCOc1cc(/C=C2\SC(=S)N(c3cccc(F)c3)C2=O)ccc1O	31.5 µM

test system: Staphylococcus aureus; assay: Antimicrobial activity against hospital acquired methicillin-resistant Staphylococcus aureus isolate 58336 assessed as inhibition of bacterial biofilm after 18 hrs by broth microdilution method; type: functional; outline: as §1

SMILES	MBIC
CCOc1cc(/C=C2\SC(=S)N(c3cccnc3)C2=O)ccc1O	14.9 µM
CCOc1cc(/C=C2\SC(=S)N(c3cccc(F)c3)C2=O)ccc1O	10.5 µM

test system: Staphylococcus epidermidis; assay: Antimicrobial activity against Staphylococcus epidermidis O-47 assessed as inhibition of bacterial biofilm after 18 hrs by broth microdilution method; type: functional; outline: as §3

SMILES	MBIC
CCOc1cc(/C=C2\SC(=S)N(c3cccnc3)C2=O)ccc1O	59.5 µM
CCOc1cc(/C=C2\SC(=S)N(c3cccc(F)c3)C2=O)ccc1O	100 µM

test system: Enterococcus faecalis; assay: Antimicrobial activity against Enterococcus faecalis ATCC 51575 on medical grade silicone disk assessed as inhibition of bacterial biofilm after 18 hrs by broth microdilution method; type: functional

SMILES	MBIC90	MBIC
CCOc1cc(/C=C2\SC(=S)N(c3cccnc3)C2=O)ccc1O	19.8 µM	–
CCOc1cc(/C=C2\SC(=S)N(c3cccc(F)c3)C2=O)ccc1O	–	63 µM

test system: Staphylococcus aureus; assay: Antimicrobial activity against community acquired methicillin-resistant Staphylococcus aureus isolate 44081 assessed as inhibition of bacterial biofilm after 18 hrs by broth microdilution method; type: functional; outline: as §1

SMILES	MBIC
CCOc1cc(/C=C2\SC(=S)N(c3cccnc3)C2=O)ccc1O	25 µM

test system: Staphylococcus aureus; assay: Antimicrobial activity against Staphylococcus aureus ATCC 35556 assessed as inhibition of bacterial biofilm formation after 18 hrs by broth microdilution method in presence of 2 ug/ml fibronectin; type: functional; outline: as §2

SMILES	MBIC
CCOc1cc(/C=C2\SC(=S)N(c3cccnc3)C2=O)ccc1O	12.5 µM
CCOc1cc(/C=C2\SC(=S)N(c3cccc(F)c3)C2=O)ccc1O	6.25 µM

test system: Staphylococcus aureus; assay: Antimicrobial activity against Staphylococcus aureus ATCC 35556 assessed as inhibition of bacterial biofilm formation after 18 hrs by broth microdilution method in presence of 1 ug/ml fibronectin; type: functional; outline: as §2

SMILES	MBIC
CCOc1cc(/C=C2\SC(=S)N(c3cccnc3)C2=O)ccc1O	12.5 µM
CCOc1cc(/C=C2\SC(=S)N(c3cccc(F)c3)C2=O)ccc1O	6.25 µM

test system: Staphylococcus aureus; assay: Antimicrobial activity against Staphylococcus aureus ATCC 35556 assessed as effect on protein synthesis at 30 ug/ml; type: functional, organism-based

SMILES	inhibition
CCOc1cc(/C=C2\SC(=S)N(c3cccnc3)C2=O)ccc1O	inactive

test system: Staphylococcus epidermidis; assay: Antimicrobial activity against Staphylococcus epidermidis 1457 assessed as inhibition of bacterial biofilm after 18 hrs by broth microdilution method; type: functional; outline: as §3

SMILES	MBIC
CCOc1cc(/C=C2\SC(=S)N(c3cccnc3)C2=O)ccc1O	12.5 µM
CCOc1cc(/C=C2\SC(=S)N(c3cccc(F)c3)C2=O)ccc1O	50 µM

test system: Staphylococcus aureus; assay: Antimicrobial activity against community acquired methicillin-susceptible Staphylococcus aureus assessed as inhibition of bacterial biofilm after 18 hrs by broth microdilution method; type: functional; outline: as §3

SMILES	MBIC
CCOc1cc(/C=C2\SC(=S)N(c3cccnc3)C2=O)ccc1O	12.5 µM
CCOc1cc(/C=C2\SC(=S)N(c3cccc(F)c3)C2=O)ccc1O	14.9 µM

test system: Staphylococcus aureus; assay: Antimicrobial activity against community acquired Staphylococcus aureus NCTC 8325 assessed as inhibition of bacterial biofilm after 18 hrs by broth microdilution method; type: functional; outline: as §3

SMILES	MBIC
CCOc1cc(/C=C2\SC(=S)N(c3cccnc3)C2=O)ccc1O	12.5 µM
CCOc1cc(/C=C2\SC(=S)N(c3cccc(F)c3)C2=O)ccc1O	25 µM

test system: Staphylococcus epidermidis; assay: Antimicrobial activity against coagulase-negative Staphylococcus epidermidis isolate WTBF-46 assessed as inhibition of bacterial biofilm after 18 hrs by broth microdilution method; type: functional; outline: as §3

SMILES	MBIC
CCOc1cc(/C=C2\SC(=S)N(c3cccnc3)C2=O)ccc1O	25 µM
CCOc1cc(/C=C2\SC(=S)N(c3cccc(F)c3)C2=O)ccc1O	59.5 µM

test system: Enterococcus faecalis; assay: Antimicrobial activity against vancomycin-resistant Enterococcus faecalis ATCC 51575 assessed as inhibition of bacterial biofilm after 18 hrs by broth microdilution method; type: functional; outline: as §1

SMILES	MBIC
CCOc1cc(/C=C2\SC(=S)N(c3cccnc3)C2=O)ccc1O	21 µM
CCOc1cc(/C=C2\SC(=S)N(c3cccc(F)c3)C2=O)ccc1O	63 µM

— ChEMBL document CHEMBL1649230, “Aryl rhodanines specifically inhibit staphylococcal and enterococcal biofilm formation” (Antimicrob Agents Chemother, 2009)
